In ChEMBL document CHEMBL1157776, “Synthesis, topoisomerase I and II inhibitory activity, cytotoxicity, and structure-activity relationship study of hydroxylated 2,4-diphenyl-6-aryl pyridines” (Bioorg Med Chem, 2010) one finds IC50 and inhibition data, which are given here for nine compounds.

DNA topoisomerase 2-alpha (Homo sapiens), sequence (P11388 whole entry): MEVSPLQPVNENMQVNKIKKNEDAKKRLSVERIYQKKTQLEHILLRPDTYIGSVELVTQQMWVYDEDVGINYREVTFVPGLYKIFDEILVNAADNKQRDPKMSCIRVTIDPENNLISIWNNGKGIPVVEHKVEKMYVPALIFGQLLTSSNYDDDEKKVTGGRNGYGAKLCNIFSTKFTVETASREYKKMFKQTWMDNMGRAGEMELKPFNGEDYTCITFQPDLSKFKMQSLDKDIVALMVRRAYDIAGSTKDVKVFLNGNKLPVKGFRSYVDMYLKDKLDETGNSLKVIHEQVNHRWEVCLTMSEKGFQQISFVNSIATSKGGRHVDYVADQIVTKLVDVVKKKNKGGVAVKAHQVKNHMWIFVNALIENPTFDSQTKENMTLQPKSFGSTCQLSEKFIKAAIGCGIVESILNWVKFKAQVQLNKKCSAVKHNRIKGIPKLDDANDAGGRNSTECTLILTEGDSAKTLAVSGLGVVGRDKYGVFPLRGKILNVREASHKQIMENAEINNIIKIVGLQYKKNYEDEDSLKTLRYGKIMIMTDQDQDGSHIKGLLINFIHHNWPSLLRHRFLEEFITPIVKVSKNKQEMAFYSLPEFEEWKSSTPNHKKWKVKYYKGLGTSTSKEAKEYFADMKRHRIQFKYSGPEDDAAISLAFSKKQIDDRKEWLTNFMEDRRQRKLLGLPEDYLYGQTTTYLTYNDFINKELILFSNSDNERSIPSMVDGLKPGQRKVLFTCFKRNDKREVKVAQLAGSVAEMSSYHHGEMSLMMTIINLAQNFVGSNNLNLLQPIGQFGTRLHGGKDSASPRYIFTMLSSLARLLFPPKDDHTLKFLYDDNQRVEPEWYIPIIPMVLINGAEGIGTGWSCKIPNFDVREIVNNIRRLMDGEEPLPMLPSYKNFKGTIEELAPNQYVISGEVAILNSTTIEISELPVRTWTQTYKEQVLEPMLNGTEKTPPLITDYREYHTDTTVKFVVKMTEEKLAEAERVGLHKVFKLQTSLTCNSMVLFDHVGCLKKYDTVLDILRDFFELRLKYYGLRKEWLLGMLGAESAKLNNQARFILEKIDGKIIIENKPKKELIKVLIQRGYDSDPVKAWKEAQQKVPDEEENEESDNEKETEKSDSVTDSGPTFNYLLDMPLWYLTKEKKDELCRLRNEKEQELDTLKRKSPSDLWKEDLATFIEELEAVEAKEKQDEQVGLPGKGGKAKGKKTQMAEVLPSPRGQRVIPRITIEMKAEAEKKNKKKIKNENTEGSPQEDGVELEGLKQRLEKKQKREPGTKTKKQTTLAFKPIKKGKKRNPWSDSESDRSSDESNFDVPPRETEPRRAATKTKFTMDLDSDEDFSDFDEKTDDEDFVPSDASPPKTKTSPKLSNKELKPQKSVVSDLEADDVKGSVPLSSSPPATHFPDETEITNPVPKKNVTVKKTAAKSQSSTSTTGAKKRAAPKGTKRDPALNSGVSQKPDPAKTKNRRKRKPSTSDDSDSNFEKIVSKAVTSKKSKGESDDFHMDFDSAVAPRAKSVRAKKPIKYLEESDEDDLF

The subject of one experiment is DU-145. The experiment is described as follows: Cytotoxicity against human DU145 cells after 2 days by automatic ELISA reader system. The experiment is classed as functional, cell-based. The conditions noted are these: DU-145, 48 h. In outline:
(§1)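 Cells seeded at 2–4 × 10⁴ per well and grown overnight in medium with 10% FBS, 5% CO₂, 37 °C. Compound added on day 2; on day 4 CCK-8 solution added and incubated a further 4 h. Absorbance read at 450 nm and fitted to a four-parameter logistic equation for IC₅₀.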
By IC50 is commonly meant the concentration at which inhibition is half-maximal. Read a high IC50 as lower potency. `Oc1cccc(-c2cc(-c3ccccc3)cc(-c3ccncc3)n2)c1` returned an IC50 of 19.2 µM.
The same measure, in the same setting: the value for `Oc1ccc(-c2cc(-c3ccccc3)cc(-c3ccsc3)n2)cc1` was 8.5 µM.
`Oc1cccc(-c2cc(-c3ccccc3)nc(-c3ccccc3)c2)c1` gave a 50% inhibitory concentration (IC50) of 17.9 µM.
`Oc1ccc(-c2cc(-c3ccccc3)cc(-c3cccnc3)n2)cc1` yielded a half-maximal inhibitory concentration (IC50) of 8.4 µM.
As to `Oc1ccc(-c2cc(-c3ccccc3)nc(-c3ccncc3)c2)cc1`, half-maximal inhibition (IC50) required 2.2 µM.
On the same count and under the same terms, the result for `COc1cc([C@@H]2c3cc4c(cc3[C@@H](O[C@@H]3O[C@@H]5CO[C@@H](C)O[C@H]5[C@H](O)[C@H]3O)[C@H]3COC(=O)[C@H]23)OCO4)cc(OC)c1O` [ETOPOSIDE] reads 0.5 µM; that for `Oc1ccc(-c2cc(-c3ccccc3)nc(-c3ccco3)c2)cc1`, 8.6 µM; that for `Oc1cccc(-c2cc(-c3ccccc3)cc(-c3cccs3)n2)c1`, 18.9 µM.
The same measure, in the same setting: the result for `Oc1cccc(-c2cc(-c3ccccc3)cc(-c3ccccc3)n2)c1` reads 17.9 µM.

A further experiment has as its system HCT-15. The experiment can be described thus: Cytotoxicity against human HCT15 cells after 2 days by automatic ELISA reader system. To be noted: HCT-15, 48 h. The experiment is classed as functional, cell-based. In outline: as §1
With `Oc1cccc(-c2cc(-c3ccccc3)cc(-c3ccncc3)n2)c1`, the half-inhibitory concentration (IC50) is 27.4 µM.
Same read-out and setting: the value for `Oc1ccc(-c2cc(-c3ccccc3)cc(-c3ccsc3)n2)cc1` was 1.1 µM; that for `Oc1cccc(-c2cc(-c3ccccc3)nc(-c3ccccc3)c2)c1` was 17.9 µM; that for `Oc1ccc(-c2cc(-c3ccccc3)cc(-c3cccnc3)n2)cc1` was 15.1 µM.
Same read-out and setting: the result for `Oc1ccc(-c2cc(-c3ccccc3)nc(-c3ccncc3)c2)cc1` reads 11.7 µM.
The same measure, in the same setting: the value for `Oc1ccc(-c2cc(-c3ccccc3)nc(-c3ccco3)c2)cc1` was 5.1 µM; that for `Oc1cccc(-c2cc(-c3ccccc3)cc(-c3cccs3)n2)c1` was 10.8 µM.
`Oc1cccc(-c2cc(-c3ccccc3)cc(-c3ccccc3)n2)c1` displayed an IC50 of 9.95 µM.

The test system of another experiment is HL-60. The experiment is described as follows: Cytotoxicity against human HL60 cells after 2 days by automatic ELISA reader system. The conditions noted are these: HL-60, 48 h. The experiment is classed as functional, cell-based. Summed up:
as §1
Take `Oc1cccc(-c2cc(-c3ccccc3)cc(-c3ccncc3)n2)c1`: it took 23.9 µM to reach half-maximal inhibition (IC50).
Same read-out and setting: the value for `Oc1ccc(-c2cc(-c3ccccc3)cc(-c3ccsc3)n2)cc1` was 3.6 µM; that for `Oc1cccc(-c2cc(-c3ccccc3)nc(-c3ccccc3)c2)c1` was 13.5 µM.
Same read-out and setting: the result for `Oc1ccc(-c2cc(-c3ccccc3)cc(-c3cccnc3)n2)cc1` reads 4.1 µM.
On the same count and under the same terms, the result for `Oc1ccc(-c2cc(-c3ccccc3)nc(-c3ccncc3)c2)cc1` reads 1.4 µM; that for `COc1cc([C@@H]2c3cc4c(cc3[C@@H](O[C@@H]3O[C@@H]5CO[C@@H](C)O[C@H]5[C@H](O)[C@H]3O)[C@H]3COC(=O)[C@H]23)OCO4)cc(OC)c1O` [ETOPOSIDE], 1 µM; that for `Oc1ccc(-c2cc(-c3ccccc3)nc(-c3ccco3)c2)cc1`, 13.7 µM.
`Oc1cccc(-c2cc(-c3ccccc3)cc(-c3cccs3)n2)c1` gave an IC50 of 14.1 µM.
On the same count and under the same terms, the value for `Oc1cccc(-c2cc(-c3ccccc3)cc(-c3ccccc3)n2)c1` was 11.5 µM.

The next experiment has as its target DNA topoisomerase 2-alpha (Homo sapiens) (UniProt P11388). The experiment is described as follows: Inhibition of human recombinant TOP2A-mediated relaxation of supercoiled Escherichia coli pBR322 DNA at 100 uM after 30 mins by transillumination.
Details: not given
Summed up: (§2)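 200 ng supercoiled pBR322 with topo II, ± compound, 30 °C for 30 min. Buffer was 10 mM Tris–HCl pH 7.9, 50 mM NaCl, 5 mM MgCl₂, 1 mM EDTA, 1 mM ATP, BSA. Stopped with 7 mM EDTA, then 1% agarose gel in TAE at 25 V for 4 h. Ethidium bromide stain, UV transillumination, supercoiled DNA quantitated.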
Usually inhibition stands for the change of the read-out against control, counted positive when it falls. In the case of `Oc1cccc(-c2cc(-c3ccccc3)cc(-c3ccncc3)n2)c1`, the inhibition was found to be 3.1%.
Still for that read-out and setting: the result for `Oc1ccc(-c2cc(-c3ccccc3)cc(-c3ccsc3)n2)cc1` reads 38.3%; that for `Oc1cccc(-c2cc(-c3ccccc3)nc(-c3ccccc3)c2)c1`, 68.2%.
Same read-out and setting: the value for `Oc1ccc(-c2cc(-c3ccccc3)cc(-c3cccnc3)n2)cc1` was 18.6%.
On the same count and under the same terms, the value for `Oc1ccc(-c2cc(-c3ccccc3)nc(-c3ccncc3)c2)cc1` was 8.4%; that for `Oc1ccc(-c2cc(-c3ccccc3)nc(-c3ccco3)c2)cc1` was 30.2%.
With `Oc1cccc(-c2cc(-c3ccccc3)cc(-c3cccs3)n2)c1`, the inhibition was determined as 53.8%.
On the same count and under the same terms, the value for `Oc1cccc(-c2cc(-c3ccccc3)cc(-c3ccccc3)n2)c1` was 48.4%.

The target is the same in a further experiment. The experiment is described as follows: Inhibition of human recombinant TOP2A-mediated relaxation of supercoiled Escherichia coli pBR322 DNA at 20 uM after 30 mins by transillumination.
Details: not given
In outline:
as §2
As for `Oc1cccc(-c2cc(-c3ccccc3)cc(-c3ccncc3)n2)c1`, the inhibition was found to be 1.8%.
On the same count and under the same terms, the value for `Oc1ccc(-c2cc(-c3ccccc3)cc(-c3ccsc3)n2)cc1` was 8.3%; that for `Oc1cccc(-c2cc(-c3ccccc3)nc(-c3ccccc3)c2)c1` was 32%; that for `COc1cc([C@@H]2c3cc4c(cc3[C@@H](O[C@@H]3O[C@@H]5CO[C@@H](C)O[C@H]5[C@H](O)[C@H]3O)[C@H]3COC(=O)[C@H]23)OCO4)cc(OC)c1O` [ETOPOSIDE] was 30.4%.
Same read-out and setting: the value for `Oc1ccc(-c2cc(-c3ccccc3)nc(-c3ccco3)c2)cc1` was 10.3%.
Same read-out and setting: the result for `Oc1cccc(-c2cc(-c3ccccc3)cc(-c3cccs3)n2)c1` reads 43.5%; that for `Oc1cccc(-c2cc(-c3ccccc3)cc(-c3ccccc3)n2)c1`, 32%.

The target of a further experiment is T1, DNA topoisomerase 1 (Homo sapiens) (UniProt P11387).
T1 sequence (whole entry): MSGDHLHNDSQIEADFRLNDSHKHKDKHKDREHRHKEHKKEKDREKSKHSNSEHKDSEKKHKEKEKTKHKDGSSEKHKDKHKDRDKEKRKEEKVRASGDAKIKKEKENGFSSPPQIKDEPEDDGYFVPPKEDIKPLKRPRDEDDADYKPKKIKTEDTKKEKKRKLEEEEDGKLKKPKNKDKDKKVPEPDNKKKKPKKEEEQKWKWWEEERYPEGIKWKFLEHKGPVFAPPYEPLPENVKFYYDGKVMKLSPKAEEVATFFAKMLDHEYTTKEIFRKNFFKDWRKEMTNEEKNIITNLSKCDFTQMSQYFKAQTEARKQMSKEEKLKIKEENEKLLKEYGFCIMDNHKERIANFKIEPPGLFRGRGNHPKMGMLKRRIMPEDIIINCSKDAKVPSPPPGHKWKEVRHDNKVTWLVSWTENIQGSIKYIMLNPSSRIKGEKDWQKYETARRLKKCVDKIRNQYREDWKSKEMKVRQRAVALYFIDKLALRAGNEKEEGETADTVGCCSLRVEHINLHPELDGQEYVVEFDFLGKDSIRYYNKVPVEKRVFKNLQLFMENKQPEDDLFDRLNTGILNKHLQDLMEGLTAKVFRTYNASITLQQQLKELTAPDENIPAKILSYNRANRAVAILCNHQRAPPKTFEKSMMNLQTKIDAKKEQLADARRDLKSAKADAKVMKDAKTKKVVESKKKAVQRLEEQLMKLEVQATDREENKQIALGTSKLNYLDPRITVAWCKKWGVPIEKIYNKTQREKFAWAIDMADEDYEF
The experiment is described as follows: Inhibition of human recombinant TOP1-mediated relaxation of supercoiled Escherichia coli pBR322 DNA at 100 uM after 30 mins by transillumination.
Details: not given
In outline: (§3)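 Relaxation assay: 100 ng supercoiled pBR322 with 0.4 units recombinant human topo I, ± compound (DMSO stocks 20 mM), 37 °C, 30 min. Buffer was 10 mM Tris–HCl pH 7.9, 150 mM NaCl, 0.1% BSA, 1 mM spermidine, 5% glycerol. Stopped with sarcosyl/bromophenol blue/glycerol, then 1% agarose gel in TAE at 15 V for 7 h. Ethidium bromide stain, UV transillumination, bands quantitated by densitometry.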
On to `Oc1cccc(-c2cc(-c3ccccc3)cc(-c3ccncc3)n2)c1`, for which the inhibition came out at 70.4%.
On the same count and under the same terms, the value for `Oc1ccc(-c2cc(-c3ccccc3)cc(-c3ccsc3)n2)cc1` was 20.4%; that for `Oc1cccc(-c2cc(-c3ccccc3)nc(-c3ccccc3)c2)c1` was 11.5%; that for `Oc1ccc(-c2cc(-c3ccccc3)cc(-c3cccnc3)n2)cc1` was 44%.
Take `Oc1ccc(-c2cc(-c3ccccc3)nc(-c3ccncc3)c2)cc1`: the inhibition is 57.5%.
The same measure, in the same setting: the value for `Oc1ccc(-c2cc(-c3ccccc3)nc(-c3ccco3)c2)cc1` was 5%; that for `Oc1cccc(-c2cc(-c3ccccc3)cc(-c3cccs3)n2)c1` was 51.2%.
Same read-out and setting: the value for `Oc1cccc(-c2cc(-c3ccccc3)cc(-c3ccccc3)n2)c1` was 12.9%.

The next experiment deals with T1, DNA topoisomerase 1 (Homo sapiens). The experiment can be described thus: Inhibition of human recombinant TOP1-mediated relaxation of supercoiled Escherichia coli pBR322 DNA at 20 uM after 30 mins by transillumination.
Details: not given
In outline: as §3
Take `Oc1cccc(-c2cc(-c3ccccc3)cc(-c3ccncc3)n2)c1`: the inhibition was 25.4%.
The same measure, in the same setting: the value for `Oc1cccc(-c2cc(-c3ccccc3)nc(-c3ccccc3)c2)c1` was 0%; that for `Oc1ccc(-c2cc(-c3ccccc3)cc(-c3cccnc3)n2)cc1` was 0.9%; that for `Oc1ccc(-c2cc(-c3ccccc3)nc(-c3ccncc3)c2)cc1` was 5.8%.
As to `Oc1cccc(-c2cc(-c3ccccc3)cc(-c3cccs3)n2)c1`, the inhibition was 5.8%.
On the same count and under the same terms, the result for `Oc1cccc(-c2cc(-c3ccccc3)cc(-c3ccccc3)n2)c1` reads 0%.

The test system of another experiment is MDA-MB-231. The experiment is described as follows: Cytotoxicity against human MDA-MB-231 cells after 2 days by automatic ELISA reader system. The experiment is classed as functional, cell-based. To be noted: MDA-MB-231, 48 h. Summed up:
as §1
As to `Oc1cccc(-c2cc(-c3ccccc3)cc(-c3ccncc3)n2)c1`, the 50% inhibitory concentration (IC50) was found to be 10.4 µM.
Turning to `Oc1ccc(-c2cc(-c3ccccc3)cc(-c3ccsc3)n2)cc1`, it took 5.7 µM to reach half-maximal inhibition (IC50).
`Oc1cccc(-c2cc(-c3ccccc3)nc(-c3ccccc3)c2)c1` gave a 50% inhibitory concentration (IC50) of 19.5 µM.
Compound `Oc1ccc(-c2cc(-c3ccccc3)cc(-c3cccnc3)n2)cc1` showed an IC50 of 2.2 µM.
`Oc1ccc(-c2cc(-c3ccccc3)nc(-c3ccncc3)c2)cc1` came in with an IC50 of 2.1 µM.
On the same count and under the same terms, the result for `COc1cc([C@@H]2c3cc4c(cc3[C@@H](O[C@@H]3O[C@@H]5CO[C@@H](C)O[C@H]5[C@H](O)[C@H]3O)[C@H]3COC(=O)[C@H]23)OCO4)cc(OC)c1O` [ETOPOSIDE] reads 0.7 µM.
`Oc1ccc(-c2cc(-c3ccccc3)nc(-c3ccco3)c2)cc1` displayed an IC50 of 1 µM.
The same measure, in the same setting: the value for `Oc1cccc(-c2cc(-c3ccccc3)cc(-c3cccs3)n2)c1` was 18.1 µM; that for `Oc1cccc(-c2cc(-c3ccccc3)cc(-c3ccccc3)n2)c1` was 19.3 µM.

The next experiment deals with HeLa. The experiment is described as follows: Cytotoxicity against human HeLa cells after 2 days by automatic ELISA reader system. The experiment is classed as functional, cell-based. The conditions noted are these: 48 h. In outline:
as §1
Compound `Oc1cccc(-c2cc(-c3ccccc3)cc(-c3ccncc3)n2)c1` came in with an IC50 of 28.1 µM.
As for `Oc1ccc(-c2cc(-c3ccccc3)cc(-c3ccsc3)n2)cc1`, 17.3 µM corresponded to half-maximal inhibition (IC50).
The same measure, in the same setting: the result for `Oc1cccc(-c2cc(-c3ccccc3)nc(-c3ccccc3)c2)c1` reads 15.1 µM.
On the same count and under the same terms, the value for `Oc1ccc(-c2cc(-c3ccccc3)cc(-c3cccnc3)n2)cc1` was 13.6 µM.
In the case of `Oc1ccc(-c2cc(-c3ccccc3)nc(-c3ccncc3)c2)cc1`, half-maximal inhibition (IC50) required 1.6 µM.
The same measure, in the same setting: the value for `COc1cc([C@@H]2c3cc4c(cc3[C@@H](O[C@@H]3O[C@@H]5CO[C@@H](C)O[C@H]5[C@H](O)[C@H]3O)[C@H]3COC(=O)[C@H]23)OCO4)cc(OC)c1O` [ETOPOSIDE] was 1.4 µM.
The same measure, in the same setting: the result for `Oc1ccc(-c2cc(-c3ccccc3)nc(-c3ccco3)c2)cc1` reads 4.5 µM; that for `Oc1cccc(-c2cc(-c3ccccc3)cc(-c3cccs3)n2)c1`, 17 µM.
`Oc1cccc(-c2cc(-c3ccccc3)cc(-c3ccccc3)n2)c1` had an IC50 of 16.1 µM.
